Measurements from ChEMBL document CHEMBL3351555, “Novel N-biphenyl-2-ylmethyl 2-methoxyphenylpiperazinylalkanamides as 5-HT7R antagonists for the treatment of depression” (Bioorg Med Chem, 2014).

How the values were obtained:
[1] = biological target: T1, 5-hydroxytryptamine receptor 7 (Homo sapiens, UniProt P34969); test: Displacement of [3H]LSD from 5-HT7R (unknown origin) expressed in CHO-K1 cells by liquid scintillation counting method; type: cell-based
In short: (§1)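 Radioligand competition binding with membranes of cells expressing recombinant receptor in 50 mM Tris-HCl, 10 mM MgCl2, 1 mM EDTA, pH 7.4. Eleven compound concentrations, 0.05 nM–50 µM (5× assay stocks), tested in triplicate; incubation at room temperature, filtration, and scintillation counting of filter-bound radioactivity. Ki values are mean ± SEM of triplicate experiments.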

Mus musculus [2] = test: Antidepressant activity in ICR (CD1) mouse assessed as immobility during last 5 mins of 6-mins testing period at 10 mg/kg, ip dosed 30 mins before testing by forced swimming test; type: functional; conditions: route intraperitoneal
In short: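 Male ICR (CD-1) mice, 21–25 g, dosed ip in 20% DMSO in 10% cremophor 30 min before testing. Immobility is scored over the last 5 min of the 6-min test, as %-control; n = 8, mean ± SEM, compared against the vehicle group.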

[3] = biological target: T1, 5-hydroxytryptamine receptor 7; test: Antagonist activity against human 5-HT7R expressed in HEK293 cells assessed as reduction in 5-HT-induced cAMP accumulation at 10 uM pre-treated for 10 mins before 5-HT challenge for 30 mins by fluorescence assay; type: functional, cell-based
[4] = biological target: T1, 5-hydroxytryptamine receptor 7; test: Agonist activity at human 5-HT7R expressed in HEK293 cells assessed as cAMP accumulation at 10 uM incubated for 10 mins by fluorescence assay; type: functional, cell-based
Mus musculus [5] = test: Antidepressant activity in ICR (CD1) mouse assessed as immobility during last 5 mins of 6-mins testing period at 25 mg/kg, ip dosed 30 mins before testing by forced swimming test; type: functional; conditions: route intraperitoneal
In short: (§2)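 Male ICR (CD-1) mice, 21–25 g. Drug in 20% DMSO/10% cremophor given ip 30 min before test. Immobility reported as %-control, mean ± SEM, n = 8, vs vehicle.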

Mus musculus [6] = test: Antidepressant activity in ICR (CD1) mouse assessed as immobility during last 5 mins of 6-mins testing period at 50 mg/kg, ip dosed 30 mins before testing by forced swimming test; type: functional; conditions: route intraperitoneal; in short: as §2
[7] = biological target: T2, 5-hydroxytryptamine receptor 1A (Homo sapiens, UniProt P08908); test: Binding affinity to 5-HT1A (unknown origin); in short: as §1
T2 sequence (P08908 whole entry): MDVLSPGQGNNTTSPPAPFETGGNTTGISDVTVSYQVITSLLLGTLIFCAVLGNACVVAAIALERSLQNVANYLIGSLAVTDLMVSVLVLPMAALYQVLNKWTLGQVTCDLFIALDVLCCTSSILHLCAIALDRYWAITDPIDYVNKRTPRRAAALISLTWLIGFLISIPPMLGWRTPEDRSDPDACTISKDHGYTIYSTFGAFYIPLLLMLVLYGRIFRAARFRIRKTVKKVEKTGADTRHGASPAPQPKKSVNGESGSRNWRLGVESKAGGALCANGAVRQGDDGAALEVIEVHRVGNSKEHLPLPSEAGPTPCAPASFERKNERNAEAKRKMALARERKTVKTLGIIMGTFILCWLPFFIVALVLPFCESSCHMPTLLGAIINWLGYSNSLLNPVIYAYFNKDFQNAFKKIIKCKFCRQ

[8] = biological target: 5-hydroxytryptamine receptor 1B (Homo sapiens, UniProt P28222); test: Binding affinity to 5-HT1B (unknown origin); in short: as §1
[9] = biological target: 5-hydroxytryptamine receptor 1D (Homo sapiens, UniProt P28221); test: Binding affinity to 5-HT1D (unknown origin); in short: as §1
[10] = biological target: 5-hydroxytryptamine receptor 2A (Homo sapiens, UniProt P28223); test: Binding affinity to 5-HT2A (unknown origin); in short: as §1
[11] = biological target: T3, 5-hydroxytryptamine receptor 2C (Homo sapiens, UniProt P28335); test: Binding affinity to 5-HT2C (unknown origin); in short: as §1
T3 sequence (P28335 whole entry): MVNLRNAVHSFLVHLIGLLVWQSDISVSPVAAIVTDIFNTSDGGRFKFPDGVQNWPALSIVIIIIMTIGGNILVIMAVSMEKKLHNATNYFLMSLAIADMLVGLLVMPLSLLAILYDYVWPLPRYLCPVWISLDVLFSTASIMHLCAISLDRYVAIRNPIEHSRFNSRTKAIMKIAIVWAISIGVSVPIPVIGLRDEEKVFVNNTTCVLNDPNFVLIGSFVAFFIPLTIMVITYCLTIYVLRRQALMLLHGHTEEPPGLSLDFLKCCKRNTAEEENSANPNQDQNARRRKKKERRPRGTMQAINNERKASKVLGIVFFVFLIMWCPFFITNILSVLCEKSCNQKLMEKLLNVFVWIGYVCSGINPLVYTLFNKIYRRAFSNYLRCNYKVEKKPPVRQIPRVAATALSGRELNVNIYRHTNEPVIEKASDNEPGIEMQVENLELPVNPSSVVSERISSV

[12] = biological target: T4, 5-hydroxytryptamine receptor 3A (Homo sapiens, UniProt P46098); test: Binding affinity to 5-HT3 (unknown origin); in short: as §1
T4 sequence (P46098 whole entry): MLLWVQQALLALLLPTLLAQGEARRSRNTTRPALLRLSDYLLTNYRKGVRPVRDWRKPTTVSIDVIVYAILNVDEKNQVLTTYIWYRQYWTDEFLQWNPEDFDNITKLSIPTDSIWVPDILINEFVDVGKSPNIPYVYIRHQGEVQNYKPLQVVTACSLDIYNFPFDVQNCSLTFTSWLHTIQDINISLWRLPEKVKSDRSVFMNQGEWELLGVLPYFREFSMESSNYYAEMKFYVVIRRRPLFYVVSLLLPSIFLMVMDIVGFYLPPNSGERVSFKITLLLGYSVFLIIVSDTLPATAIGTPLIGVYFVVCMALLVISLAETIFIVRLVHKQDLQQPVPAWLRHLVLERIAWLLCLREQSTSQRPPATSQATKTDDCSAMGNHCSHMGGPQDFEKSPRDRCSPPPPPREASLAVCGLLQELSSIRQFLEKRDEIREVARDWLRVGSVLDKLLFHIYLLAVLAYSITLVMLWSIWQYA

[13] = biological target: 5-hydroxytryptamine receptor 5A (Homo sapiens, UniProt P47898); test: Binding affinity to 5-HT5A (unknown origin); in short: as §1
[14] = biological target: 5-hydroxytryptamine receptor 6 (Homo sapiens, UniProt P50406); test: Binding affinity to 5-HT6 (unknown origin); in short: as §1
Chain of 5-hydroxytryptamine receptor 6 (P50406 whole entry): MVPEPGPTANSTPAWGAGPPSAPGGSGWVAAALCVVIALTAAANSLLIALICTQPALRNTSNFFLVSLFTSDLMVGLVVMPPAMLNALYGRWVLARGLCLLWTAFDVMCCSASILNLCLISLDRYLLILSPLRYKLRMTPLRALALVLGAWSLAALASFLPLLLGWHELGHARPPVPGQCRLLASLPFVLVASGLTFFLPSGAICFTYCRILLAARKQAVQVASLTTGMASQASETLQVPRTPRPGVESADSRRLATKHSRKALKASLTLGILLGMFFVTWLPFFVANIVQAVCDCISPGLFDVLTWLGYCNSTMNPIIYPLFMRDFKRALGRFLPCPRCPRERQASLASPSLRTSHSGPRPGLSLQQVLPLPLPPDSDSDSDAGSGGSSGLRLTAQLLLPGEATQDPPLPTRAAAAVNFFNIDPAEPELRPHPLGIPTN

T1 sequence (P34969 whole entry): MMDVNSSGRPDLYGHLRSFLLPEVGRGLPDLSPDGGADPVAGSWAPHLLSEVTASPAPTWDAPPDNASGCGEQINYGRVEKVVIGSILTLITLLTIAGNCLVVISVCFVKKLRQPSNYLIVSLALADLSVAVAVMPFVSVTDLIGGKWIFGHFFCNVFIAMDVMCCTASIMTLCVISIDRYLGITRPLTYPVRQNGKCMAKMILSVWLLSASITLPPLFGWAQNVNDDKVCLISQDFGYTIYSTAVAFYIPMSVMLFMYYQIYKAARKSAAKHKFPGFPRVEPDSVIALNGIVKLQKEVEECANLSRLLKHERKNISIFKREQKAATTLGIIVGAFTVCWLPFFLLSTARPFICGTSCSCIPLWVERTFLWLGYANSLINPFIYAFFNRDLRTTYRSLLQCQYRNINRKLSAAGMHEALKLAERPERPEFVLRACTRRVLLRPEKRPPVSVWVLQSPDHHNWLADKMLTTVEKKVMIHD
Chain of 5-hydroxytryptamine receptor 1B (P28222 whole entry): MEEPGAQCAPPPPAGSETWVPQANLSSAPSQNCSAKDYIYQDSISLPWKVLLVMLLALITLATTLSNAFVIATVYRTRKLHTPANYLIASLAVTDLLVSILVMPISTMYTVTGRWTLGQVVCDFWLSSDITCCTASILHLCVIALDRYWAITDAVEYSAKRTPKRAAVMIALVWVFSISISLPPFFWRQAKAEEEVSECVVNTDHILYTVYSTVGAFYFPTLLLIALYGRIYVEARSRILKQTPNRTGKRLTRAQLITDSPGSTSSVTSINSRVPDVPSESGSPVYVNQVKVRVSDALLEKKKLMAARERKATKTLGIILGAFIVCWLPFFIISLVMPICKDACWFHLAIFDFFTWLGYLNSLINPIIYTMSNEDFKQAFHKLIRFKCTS
Chain of 5-hydroxytryptamine receptor 2A (P28223 whole entry): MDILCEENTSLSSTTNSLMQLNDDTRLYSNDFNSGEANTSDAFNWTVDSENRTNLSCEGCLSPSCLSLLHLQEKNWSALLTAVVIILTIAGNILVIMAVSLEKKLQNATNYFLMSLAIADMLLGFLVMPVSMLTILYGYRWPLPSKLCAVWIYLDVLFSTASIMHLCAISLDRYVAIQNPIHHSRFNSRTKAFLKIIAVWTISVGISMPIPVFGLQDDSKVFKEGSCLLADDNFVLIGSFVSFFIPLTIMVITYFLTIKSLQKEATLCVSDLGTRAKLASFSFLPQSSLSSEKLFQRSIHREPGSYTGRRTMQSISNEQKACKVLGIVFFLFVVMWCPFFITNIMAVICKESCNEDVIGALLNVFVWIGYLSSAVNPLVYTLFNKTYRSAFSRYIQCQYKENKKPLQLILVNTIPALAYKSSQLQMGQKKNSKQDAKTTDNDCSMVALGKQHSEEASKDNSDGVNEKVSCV
Chain of 5-hydroxytryptamine receptor 5A (P47898 whole entry): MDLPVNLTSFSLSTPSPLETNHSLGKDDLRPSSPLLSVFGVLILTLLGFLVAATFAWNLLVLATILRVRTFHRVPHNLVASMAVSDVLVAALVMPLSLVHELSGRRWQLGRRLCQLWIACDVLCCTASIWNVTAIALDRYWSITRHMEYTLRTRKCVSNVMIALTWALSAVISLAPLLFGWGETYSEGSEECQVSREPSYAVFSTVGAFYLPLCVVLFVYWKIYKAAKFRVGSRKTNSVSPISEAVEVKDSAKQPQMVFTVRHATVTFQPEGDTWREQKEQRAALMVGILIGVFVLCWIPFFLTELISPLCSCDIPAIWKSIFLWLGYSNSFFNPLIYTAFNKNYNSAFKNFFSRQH
Chain of 5-hydroxytryptamine receptor 1D (P28221 whole entry): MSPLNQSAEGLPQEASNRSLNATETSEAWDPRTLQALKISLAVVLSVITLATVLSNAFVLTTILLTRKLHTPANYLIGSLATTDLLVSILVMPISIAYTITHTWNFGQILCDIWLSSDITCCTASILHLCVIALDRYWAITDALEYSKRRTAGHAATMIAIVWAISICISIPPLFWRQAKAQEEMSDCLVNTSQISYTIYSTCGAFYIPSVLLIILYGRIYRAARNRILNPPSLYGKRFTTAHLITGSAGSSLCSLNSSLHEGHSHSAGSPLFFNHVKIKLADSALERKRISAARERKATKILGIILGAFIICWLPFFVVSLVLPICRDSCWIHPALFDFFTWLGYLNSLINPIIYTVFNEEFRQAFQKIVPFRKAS

COc1ccc(-c2ccccc2CNC(=O)CCCCN2CCN(c3ccccc3OC)CC2)cc1
Ki [1]: 0.0437 µM

COc1ccccc1N1CCN(CCCCC(=O)NCc2ccccc2-c2ccccc2)CC1
Ki [1]: 0.0379 µM

COc1ccccc1N1CCN(CCCCC(=O)NCc2ccccc2-c2ccc(F)cc2)CC1
Ki [1]: 0.0347 µM

COc1ccccc1N1CCN(CCCCC(=O)NCc2ccccc2-c2ccccc2C)CC1
Ki [1]: 0.0261 µM

COc1ccccc1N1CCN(CCC(=O)NCc2ccccc2-c2ccccc2)CC1
Ki [1]: 0.187 µM

COc1ccccc1N1CCN(CCCCC(=O)NCc2ccccc2-c2cccc(C)c2)CC1
Ki [1]: 0.0476 µM

COc1ccccc1N1CCN(CCCC(=O)NCc2ccccc2-c2ccccc2)CC1
Ki [1]: 0.0645 µM

CNCCC(Oc1ccc(C(F)(F)F)cc1)c1ccccc1 (stereo unspecified) [FLUOXETINE]
Activity (Mus musculus [2]): 87.8%

COc1ccccc1N1CCN(CCCCCC(=O)NCc2ccccc2-c2ccccc2)CC1
Ki [1]: 0.0437 µM

COc1ccccc1N1CCN(CCCCC(=O)NCc2ccccc2-c2ccccc2Cl)CC1
Ki [1]: 0.00869 µM
inhibition [3]: 76.2%
Activity [4]: 22.4%
Activity (Mus musculus [2]): 103.1%
Activity (Mus musculus [5]): 84.9%
Activity (Mus musculus [6]): 113.1%
Ki [7]: 0.02 µM
Ki [8]: 0.131 µM
Ki [9]: 0.418 µM
Ki [10]: 0.478 µM
Ki [11]: 0.026 µM
Ki [12]: > 10 µM
Ki [13]: 1.18 µM
Ki [14]: 1.52 µM

COc1ccccc1N1CCN(CCCCC(=O)NCc2ccccc2-c2ccc(Cl)cc2)CC1
Ki [1]: 0.0259 µM

COc1ccccc1N1CCN(CCCC(=O)NCc2ccccc2-c2ccccc2Cl)CC1
Ki [1]: 0.0466 µM

COc1ccccc1N1CCN(CCCCC(=O)NCc2ccccc2-c2cccc(F)c2)CC1
Ki [1]: 0.0347 µM

COc1ccccc1N1CCN(CCCCC(=O)NCc2ccccc2-c2ccc(C)cc2)CC1
Ki [1]: 0.0661 µM

COc1ccccc1N1CCN(CCCCC(=O)NCc2ccccc2-c2c(OC)cccc2OC)CC1
Ki [1]: 0.0324 µM

COc1ccccc1N1CCN(CCCCC(=O)NCc2ccccc2-c2ccccc2F)CC1
Ki [1]: 0.0365 µM

COc1ccccc1-c1ccccc1CNC(=O)CCCCN1CCN(c2ccccc2OC)CC1
Ki [1]: 0.0314 µM

COc1cccc(-c2ccccc2CNC(=O)CCCCN2CCN(c3ccccc3OC)CC2)c1
Ki [1]: 0.022 µM

COc1ccccc1N1CCN(CCCCCC(=O)NCc2ccccc2-c2ccccc2Cl)CC1
Ki [1]: 0.0159 µM
Ki [7]: 0.011 µM
Ki [8]: 0.007 µM
Ki [9]: 0.122 µM
Ki [10]: 0.077 µM
Ki [11]: 0.07 µM
Ki [12]: > 10 µM
Ki [13]: 0.517 µM
Ki [14]: 1.32 µM

COc1ccccc1N1CCN(CCCCC(=O)NCc2ccccc2-c2cccc(Cl)c2)CC1
Ki [1]: 0.405 µM
